{
  "source": "ChEMBL document CHEMBL4840314",
  "about": "“Optimization of peptide-based inhibitors targeting the HtrA serine protease in Chlamydia: Design, synthesis and biological evaluation of pyridone-based and N-Capping group-modified analogues” (Eur J Med Chem, 2021)",
  "note": "Activity calls are given as the source filed them. The calls are words filed in the database; no cut-off is given here.",
  "data": [
    {"test_system": "Staphylococcus aureus", "assay": "Antibacterial activity against Staphylococcus aureus assessed as growth inhibition at 50 uM", "format": "functional, organism-based", "details": "not given", "in_short": "(§1)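 Broth microdilution MIC in cation-adjusted Mueller Hinton broth. Compound was 2-fold serially diluted from 32 µg/mL (approx. 50 µM) to 0.015 µg/mL. The inoculum was about 5×10⁵ CFU/mL from overnight cultures. Plates were incubated at 37 °C with shaking for 24 h. MIC was the lowest concentration without growth; technical triplicate.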", "values": [
      {"smiles": "CC(C)C(NC(=O)[C@@H]1CCCN1C(=O)[C@@H](NC(=O)OC(C)(C)C)C(C)(C)C)P(=O)(Oc1ccccc1)Oc1ccccc1", "note": "(some centres undefined)", "Activity": "inactive"},
      {"smiles": "CCC(C)C(NC(=O)[C@@H]1CCCN1C(=O)[C@@H](NC(=O)OC(C)(C)C)C(C)(C)C)P(=O)(Oc1ccccc1)Oc1ccccc1", "note": "(some centres undefined)", "Activity": "inactive"},
      {"smiles": "CC(C)C(NC(=O)[C@@H]1CCCN1C(=O)[C@@H](NC(=O)OC(C)(C)C)C(C)C)P(=O)(Oc1ccccc1)Oc1ccccc1", "note": "(some centres undefined)", "Activity": "inactive"}
    ]},
    {"test_system": "Pseudomonas aeruginosa", "assay": "Antibacterial activity against Pseudomonas aeruginosa assessed as growth inhibition at 50 uM", "format": "functional, organism-based", "details": "not given", "in_short": "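P. aeruginosa PAO1 was grown overnight in fluorescent broth (pH 7.0) at 37 °C with shaking, diluted 1/1000 with added MgSO₄, and given compound at 50 or 100 µM final. DMSO controls were 0.5% or 1%. OD600 and fluorescence (ex 405/em 460 nm) were read every 15 min for 24 or 48 h. Pyoverdine was quantified as area under the curve.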", "values": [
      {"smiles": "CC(C)C(NC(=O)[C@@H]1CCCN1C(=O)[C@@H](NC(=O)OC(C)(C)C)C(C)(C)C)P(=O)(Oc1ccccc1)Oc1ccccc1", "note": "(some centres undefined)", "Activity": "inactive"},
      {"smiles": "CCC(C)C(NC(=O)[C@@H]1CCCN1C(=O)[C@@H](NC(=O)OC(C)(C)C)C(C)(C)C)P(=O)(Oc1ccccc1)Oc1ccccc1", "note": "(some centres undefined)", "Activity": "inactive"},
      {"smiles": "CC(C)C(NC(=O)[C@@H]1CCCN1C(=O)[C@@H](NC(=O)OC(C)(C)C)C(C)C)P(=O)(Oc1ccccc1)Oc1ccccc1", "note": "(some centres undefined)", "Activity": "inactive"}
    ]},
    {"test_system": "HEp-2", "assay": "Cytotoxicity against human HEp-2 cells assessed as reduction in MTS absorbance at 100 uM by MTS assay", "format": "cell-based", "parameters": "scale not given: the % may be the effect or the level left", "details": "hep-2, 100 µM", "in_short": "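HEp-2 cells were seeded at 5000/well and treated 24 h later with compound (two doses) alongside 1% DMSO and media controls, in triplicate. After 24 h treatment, medium was replaced with fresh supplemented DMEM. MTS/PMS was added for 4 h and absorbance read at 490 nm. Results are expressed as % MTS reduction relative to 1% DMSO-treated cells.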", "values": [
      {"smiles": "CC(C)C(NC(=O)[C@@H]1CCCN1C(=O)[C@@H](NC(=O)OC(C)(C)C)C(C)C)P(=O)(Oc1ccccc1)Oc1ccccc1", "note": "(some centres undefined)", "Activity": "<= 25%"}
    ]},
    {"test_system": "HEp-2", "assay": "Cytotoxicity against human HEp-2 cells assessed as decrease in cell integrity at 25 uM by LDH assay", "format": "cell-based", "parameters": "scale not given: the % may be the effect or the level left", "details": "hep-2, 25 µM", "in_short": "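HEp-2 cells were seeded at 5000/well and treated 24 h later at two doses, with 1% DMSO and media-only controls, in triplicate, for 8 h. Maximum-release wells were lysed with 0.8% Triton X-100 45 min before supernatant collection. Supernatant was incubated with CytoTox reagent for 30 min, then stop solution, and read at A490. Extracellular LDH is given as % of maximum release.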", "values": [
      {"smiles": "CC(C)C(NC(=O)[C@@H]1CCCN1C(=O)[C@@H](NC(=O)OC(C)(C)C)C(C)(C)C)P(=O)(Oc1ccccc1)Oc1ccccc1", "note": "(some centres undefined)", "Activity": "<= 3.4%"},
      {"smiles": "CCC(C)C(NC(=O)[C@@H]1CCCN1C(=O)[C@@H](NC(=O)OC(C)(C)C)C(C)(C)C)P(=O)(Oc1ccccc1)Oc1ccccc1", "note": "(some centres undefined)", "Activity": "<= 3.4%"},
      {"smiles": "CC(C)C(NC(=O)[C@@H]1CCCN1C(=O)[C@@H](NC(=O)OC(C)(C)C)C(C)C)P(=O)(Oc1ccccc1)Oc1ccccc1", "note": "(some centres undefined)", "Activity": "<= 3.4%"}
    ]},
    {"biological_target": "T1, Probable periplasmic serine endoprotease DegP-like (Chlamydia trachomatis, UniProt P18584)", "T1 sequence (P18584 whole entry)": "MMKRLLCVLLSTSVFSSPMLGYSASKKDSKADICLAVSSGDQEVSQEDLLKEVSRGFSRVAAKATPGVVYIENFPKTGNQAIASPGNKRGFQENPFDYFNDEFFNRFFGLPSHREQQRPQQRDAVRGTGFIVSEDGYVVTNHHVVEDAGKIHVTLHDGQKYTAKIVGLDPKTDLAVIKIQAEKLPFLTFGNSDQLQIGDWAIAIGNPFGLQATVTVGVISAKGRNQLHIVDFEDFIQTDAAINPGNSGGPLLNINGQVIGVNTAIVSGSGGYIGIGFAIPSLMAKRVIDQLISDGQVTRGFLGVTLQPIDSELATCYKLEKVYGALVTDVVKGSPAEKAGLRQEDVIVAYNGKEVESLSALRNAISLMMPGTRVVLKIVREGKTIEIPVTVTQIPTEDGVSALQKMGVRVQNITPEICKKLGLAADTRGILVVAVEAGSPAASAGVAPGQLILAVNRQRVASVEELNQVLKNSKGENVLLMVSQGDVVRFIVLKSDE", "assay": "Inhibition of recombinant ctHtrA serine protease using MeOCoum-ENLHLPLPI1F-D as substrate pretreated for 10 min followed by substrate addition and measured after 30 minutes", "details": "not given", "in_short": "(§2)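 Recombinant CtHtrA was tested against a six-dose inhibitor series in 50 mM Tris, 20 mM MgCl₂, pH 7.0. Plates were shaken before each of multiple reads per well. Each dose was run in triplicate, with a JO146 dose series (n=3) and DMSO controls (n=6). Relative inhibition is IC50(JO146)/IC50(compound), because IC50 varied between batches.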", "units": {"IC50": "µM"}, "values": [
      {"smiles": "CC(C)C(NC(=O)[C@@H]1CCCN1C(=O)[C@@H](NC(=O)OC(C)(C)C)C(C)(C)C)P(=O)(Oc1ccccc1)Oc1ccccc1", "note": "(some centres undefined)", "IC50": 9.3},
      {"smiles": "CCC(C)C(NC(=O)[C@@H]1CCCN1C(=O)[C@@H](NC(=O)OC(C)(C)C)C(C)(C)C)P(=O)(Oc1ccccc1)Oc1ccccc1", "note": "(some centres undefined)", "IC50": 10.3},
      {"smiles": "CC(C)C(NC(=O)[C@@H]1CCCN1C(=O)[C@@H](NC(=O)OC(C)(C)C)C(C)C)P(=O)(Oc1ccccc1)Oc1ccccc1", "note": "(some centres undefined)", "IC50": 12.5}
    ]},
    {"test_system": "Chlamydia trachomatis", "assay": "Antibacterial activity against Chlamydia trachomatis D (D/UW-3/Cx; CtD) infected in HEp-2 cells assessed as log reduction in infectivity unit at 25 uM measured after 44 hrs", "format": "functional", "details": "not given", "in_short": "(§3)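 C. trachomatis D was grown in HEp-2 cells and C. pecorum G in McCoy B cells, in high-glucose DMEM with 10% heat-inactivated FCS, 4 mM alanyl-glutamine, streptomycin and gentamicin. Cells were seeded at 20,000/well 24 h before infection, at MOI 12 (CtD) or MOI 4 (CpG). Infection was synchronised by centrifugation at 500×g, 28 °C, 30 min. Dose series added 16 h PI, with 1% DMSO and media controls. Read-out was IFU/mL; n=3.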", "values": [
      {"smiles": "CC(C)C(NC(=O)[C@@H]1CCCN1C(=O)[C@@H](NC(=O)OC(C)(C)C)C(C)C)P(=O)(Oc1ccccc1)Oc1ccccc1", "note": "(some centres undefined)", "Activity": "Active"}
    ]},
    {"test_system": "Chlamydia pecorum", "assay": "Antibacterial activity against Chlamydia pecorum G (MC/MarsBar;CpG) infected in McCoy B cells assessed as log reduction in infectivity unit at 25 uM measured after 44 hrs", "format": "functional, organism-based", "details": "VR629 G (MC/MarsBar;CpG)", "in_short": "as §3", "values": [
      {"smiles": "CC(C)C(NC(=O)[C@@H]1CCCN1C(=O)[C@@H](NC(=O)OC(C)(C)C)C(C)C)P(=O)(Oc1ccccc1)Oc1ccccc1", "note": "(some centres undefined)", "Activity": "Active"}
    ]},
    {"test_system": "Escherichia coli", "assay": "Antibacterial activity against Escherichia coli assessed as growth inhibition at 50 uM", "format": "functional, organism-based", "details": "not given", "in_short": "as §1", "values": [
      {"smiles": "CC(C)C(NC(=O)[C@@H]1CCCN1C(=O)[C@@H](NC(=O)OC(C)(C)C)C(C)(C)C)P(=O)(Oc1ccccc1)Oc1ccccc1", "note": "(some centres undefined)", "Activity": "inactive"},
      {"smiles": "CCC(C)C(NC(=O)[C@@H]1CCCN1C(=O)[C@@H](NC(=O)OC(C)(C)C)C(C)(C)C)P(=O)(Oc1ccccc1)Oc1ccccc1", "note": "(some centres undefined)", "Activity": "inactive"},
      {"smiles": "CC(C)C(NC(=O)[C@@H]1CCCN1C(=O)[C@@H](NC(=O)OC(C)(C)C)C(C)C)P(=O)(Oc1ccccc1)Oc1ccccc1", "note": "(some centres undefined)", "Activity": "inactive"}
    ]},
    {"biological_target": "T2, Neutrophil elastase (Homo sapiens, UniProt P08246)", "T2 sequence (P08246 whole entry)": "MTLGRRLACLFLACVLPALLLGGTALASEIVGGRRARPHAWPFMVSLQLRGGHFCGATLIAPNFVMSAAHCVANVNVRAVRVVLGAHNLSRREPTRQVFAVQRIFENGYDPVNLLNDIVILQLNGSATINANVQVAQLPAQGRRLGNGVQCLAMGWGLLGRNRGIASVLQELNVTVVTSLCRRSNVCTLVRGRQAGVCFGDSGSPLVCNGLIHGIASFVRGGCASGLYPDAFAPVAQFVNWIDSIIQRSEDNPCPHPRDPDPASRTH", "assay": "Inhibition of human neutrophil elastase using methoxysuccinyl-Ala-Ala-Pro-Val-pNA as substrate incubated for 15 min", "details": "not given", "units": {"IC50": "µM"}, "values": [
      {"smiles": "CC(C)C(NC(=O)[C@@H]1CCCN1C(=O)[C@@H](NC(=O)OC(C)(C)C)C(C)(C)C)P(=O)(Oc1ccccc1)Oc1ccccc1", "note": "(some centres undefined)", "IC50": 3.02},
      {"smiles": "CCC(C)C(NC(=O)[C@@H]1CCCN1C(=O)[C@@H](NC(=O)OC(C)(C)C)C(C)(C)C)P(=O)(Oc1ccccc1)Oc1ccccc1", "note": "(some centres undefined)", "IC50": 13.5},
      {"smiles": "CC(C)C(NC(=O)[C@@H]1CCCN1C(=O)[C@@H](NC(=O)OC(C)(C)C)C(C)C)P(=O)(Oc1ccccc1)Oc1ccccc1", "note": "(some centres undefined)", "IC50": 1.15}
    ]},
    {"biological_target": "T3, Probable periplasmic serine endoprotease DegP-like (Chlamydia trachomatis) (UniProt P18584)", "T3 sequence (whole entry)": "T1 sequence (P18584 whole entry)", "assay": "Ratio of JO146 IC50 to test compound IC50 for inhibition of recombinant ctHtrA serine protease using Me0Coum-ENLHLPLPI1F-D as substrate pretreated for 10 minutes followed by substrate addition and measured after 30 minutes", "details": "not given", "in_short": "as §2", "values": [
      {"smiles": "CC(C)C(NC(=O)[C@@H]1CCCN1C(=O)[C@@H](NC(=O)OC(C)(C)C)C(C)(C)C)P(=O)(Oc1ccccc1)Oc1ccccc1", "note": "(some centres undefined)", "Ratio IC50": 1.34},
      {"smiles": "CCC(C)C(NC(=O)[C@@H]1CCCN1C(=O)[C@@H](NC(=O)OC(C)(C)C)C(C)(C)C)P(=O)(Oc1ccccc1)Oc1ccccc1", "note": "(some centres undefined)", "Ratio IC50": 1.22},
      {"smiles": "CC(C)C(NC(=O)[C@@H]1CCCN1C(=O)[C@@H](NC(=O)OC(C)(C)C)C(C)C)P(=O)(Oc1ccccc1)Oc1ccccc1", "note": "(some centres undefined)", "Ratio IC50": 1}
    ]}
  ]
}
